Experimental data reported in ChEMBL document CHEMBL1129791, “Antipsoriatic anthrones with modulated redox properties. 3. 10-thio-substituted 1,8-dihydroxy-9(10H)-anthracenones as inhibitors of keratinocyte growth, 5-lipoxygenase, and the formation of 12(S)-HETE in mouse epidermis” (J Med Chem, 1996).

Experiments:
[1] = Acidity constant in aqueous solution was determined; format: ADME
In short: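 UV absorption spectra recorded in buffer solutions spanning pH 2.5–12.0, with measured pH values corrected where needed. Absorbance at pH 2.5 was taken as the neutral species and at pH 12.0 as the fully deprotonated species. pKa was obtained from titration curves of absorbance at suitable wavelengths.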

HaCaT [2] = assay: Compound was tested for activity of LDH(mU) release in HaCat cells after treatment with 2 uM compound; format: functional, Homo sapiens
In short: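 Human HaCaT keratinocytes exposed to 2 µM compound for 4 h at 37 °C. Extracellular LDH measured by UV method with pyruvate and NADH, expressed as mU/mL. Vehicle controls run in parallel; N = 3.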

[3] = target: T1, Arachidonate 5-lipoxygenase (Bos taurus, UniProt Q9BEG3); assay: Tested for inhibition of 5-lipoxygenase as inhibition of 5-HETE and LTB4 biosynthesis in bovine PMNL
T1 sequence (Q9BEG3 whole entry): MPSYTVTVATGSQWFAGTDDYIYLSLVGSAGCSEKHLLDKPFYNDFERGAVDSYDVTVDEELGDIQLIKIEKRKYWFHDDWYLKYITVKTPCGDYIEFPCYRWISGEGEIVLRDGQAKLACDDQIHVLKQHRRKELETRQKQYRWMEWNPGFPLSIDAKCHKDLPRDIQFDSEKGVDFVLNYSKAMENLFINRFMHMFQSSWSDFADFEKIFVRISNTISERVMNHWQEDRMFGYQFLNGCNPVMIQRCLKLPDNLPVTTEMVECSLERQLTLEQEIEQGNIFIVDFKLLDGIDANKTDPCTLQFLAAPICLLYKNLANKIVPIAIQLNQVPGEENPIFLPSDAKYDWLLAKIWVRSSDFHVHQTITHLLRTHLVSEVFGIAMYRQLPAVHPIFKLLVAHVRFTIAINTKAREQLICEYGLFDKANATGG

HaCaT [4] = assay: Tested for antiproliferative activity against HaCaT cells; format: functional, cell-based; details: Homo sapiens
In short: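 HaCaT keratinocytes treated for 48 h. Dispersed cells counted by phase-contrast microscopy. Inhibition = (1 − test/control) × 100, using test N = 3 and control N = 6-8.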

[5] = Half life in ethanol at 25 degrees celsius was determined; format: ADME
[6] = target: T2, Polyunsaturated fatty acid lipoxygenase ALOX12 (Mus musculus, UniProt P39655); assay: Tested for inhibition of 12-LO (12-lipoxygenase) as an inhibitor of 12(S)-HETE biosynthesis in mouse epidermal homogenates
T2 sequence (P39655 whole entry): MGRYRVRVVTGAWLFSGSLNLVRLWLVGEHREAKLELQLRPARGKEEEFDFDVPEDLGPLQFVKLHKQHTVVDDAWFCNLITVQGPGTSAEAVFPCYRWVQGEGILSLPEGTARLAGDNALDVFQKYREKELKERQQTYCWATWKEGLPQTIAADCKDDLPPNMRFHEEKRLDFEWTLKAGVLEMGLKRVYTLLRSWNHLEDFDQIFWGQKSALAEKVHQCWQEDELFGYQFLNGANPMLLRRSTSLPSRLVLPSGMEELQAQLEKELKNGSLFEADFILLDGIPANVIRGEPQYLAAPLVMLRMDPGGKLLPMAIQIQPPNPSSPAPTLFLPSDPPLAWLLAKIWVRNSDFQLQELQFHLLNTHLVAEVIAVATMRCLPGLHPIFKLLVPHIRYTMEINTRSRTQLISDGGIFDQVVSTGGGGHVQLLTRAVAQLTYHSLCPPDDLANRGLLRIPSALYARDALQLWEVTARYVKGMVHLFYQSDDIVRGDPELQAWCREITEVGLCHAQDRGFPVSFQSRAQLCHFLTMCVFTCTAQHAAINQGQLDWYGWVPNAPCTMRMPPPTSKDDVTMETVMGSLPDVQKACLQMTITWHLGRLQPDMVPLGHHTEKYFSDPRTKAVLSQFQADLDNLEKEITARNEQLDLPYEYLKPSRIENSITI

[7] = Half life in DMSO at 25 degrees celsius was determined; format: ADME
[8] = Deoxyribose degradation (DD) as umol of malondialdehyde/mmol of deoxyribose released by 75 uM; format: functional
In short: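 Deoxyribose degradation run in 30 mM KH2PO4-KOH buffer, pH 7.4, with 75 µM compound. Incubated 2 h at 37 °C in shaking water bath. TBA-reactive material read at 532 nm and expressed as µmol malondialdehyde per mmol deoxyribose.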

[9] = half life in DMSO at 25 degrees celsius; format: ADME
[10] = half life in ethanol at 25 degrees celsius; format: ADME

pKa [1]	half-life [5]	half-life [7]	SMILES	LDH (HaCaT [2])	IC50 [3]	IC50 (HaCaT [4])	IC50 [6]	DD [8]	half-life [9]	half-life [10]
8.4	20 h	26 h	Nc1ccccc1SC1c2cccc(O)c2C(=O)c2c(O)cccc21	255 mU/mL	2 µM	0.1 µM	6 µM	4.76	–	–
–	–	–	COc1cccc(SC2c3cccc(O)c3C(=O)c3c(O)cccc32)c1	–	–	1.8 µM	30 µM	4.29	–	–
–	–	–	O=C1c2c(O)cccc2C(SCCO)c2cccc(O)c21	136 mU/mL	2 µM	1.2 µM	> 30 µM	2.49	–	–
–	–	–	CC(SC1c2cccc(O)c2C(=O)c2c(O)cccc21)C(=O)O (stereo not given)	–	> 30 µM	0.2 µM	15 µM	9.34	–	–
–	–	–	NC(CSC1c2cccc(O)c2C(=O)c2c(O)cccc21)C(=O)O (stereo not given)	–	> 30 µM	> 5 µM	30 µM	2.33	–	–
–	–	–	CCOC(=O)CSC1c2cccc(O)c2C(=O)c2c(O)cccc21	–	> 30 µM	4.5 µM	> 30 µM	4.51	–	–
7.9	21 h	32 h	COc1ccc(SC2c3cccc(O)c3C(=O)c3c(O)cccc32)cc1	137 mU/mL	3 µM	1.7 µM	30 µM	1.59	–	–
–	–	–	O=C(O)CCSC1c2cccc(O)c2C(=O)c2c(O)cccc21	–	2 µM	1.9 µM	30 µM	6.34	–	–
–	–	–	O=C1c2c(O)cccc2C(Sc2ccccc2O)c2cccc(O)c21	174 mU/mL	5 µM	1.7 µM	30 µM	3.7	–	–
–	–	–	O=C1c2c(O)cccc2C(SCc2ccccc2)c2cccc(O)c21	–	> 30 µM	1.4 µM	30 µM	3.74	–	–
–	–	–	COC(=O)CCSC1c2cccc(O)c2C(=O)c2c(O)cccc21	133 mU/mL	15 µM	1.1 µM	27 µM	5.25	–	–
5.4	12 h	28 h	O=C1c2c(O)cccc2C(Sc2ccccc2)c2cccc(O)c21	–	8 µM	3.7 µM	30 µM	4.13	–	–
–	–	–	O=C1c2c(O)cccc2C(SCCc2ccccc2)c2cccc(O)c21	–	30 µM	4.7 µM	> 30 µM	2.78	4 h	3 h
–	–	–	O=C(O)CSC1c2cccc(O)c2C(=O)c2c(O)cccc21	–	> 30 µM	> 5 µM	30 µM	6.12	–	–
–	–	–	CCCCOC(=O)CSC1c2cccc(O)c2C(=O)c2c(O)cccc21	–	> 30 µM	2.1 µM	30 µM	4.19	–	–
–	–	–	O=C1c2c(O)cccc2C(SCCCc2ccccc2)c2cccc(O)c21	–	–	> 5 µM	–	2.71	–	–
–	–	–	COc1ccccc1SC1c2cccc(O)c2C(=O)c2c(O)cccc21	–	6 µM	4.2 µM	3 µM	4.33	–	–
–	–	–	COC(=O)CSC1c2cccc(O)c2C(=O)c2c(O)cccc21	–	13 µM	1.9 µM	> 30 µM	4.89	–	–
–	–	–	O=C1c2c(O)cccc2C(SCCCS)c2cccc(O)c21	369 mU/mL	> 30 µM	0.8 µM	30 µM	4.09	–	–
–	–	–	Nc1ccc(SC2c3cccc(O)c3C(=O)c3c(O)cccc32)cc1	184 mU/mL	7 µM	0.9 µM	> 30 µM	1.49	–	–
–	–	–	CCCSC1c2cccc(O)c2C(=O)c2c(O)cccc21	117 mU/mL	> 30 µM	1.2 µM	> 30 µM	2.81	–	–
–	–	–	CCSC1c2cccc(O)c2C(=O)c2c(O)cccc21	–	> 30 µM	1.4 µM	> 30 µM	4.23	–	–
–	–	–	CCOC(=O)CCSC1c2cccc(O)c2C(=O)c2c(O)cccc21	124 mU/mL	> 30 µM	1.6 µM	30 µM	5.52	–	–
6.2	34 h	55 h	O=C1c2c(O)cccc2C(Sc2ccc(O)cc2)c2cccc(O)c21	148 mU/mL	2 µM	0.1 µM	3 µM	3.61	–	–
–	–	–	O=C1c2c(O)cccc2C(SCC(O)CO)c2cccc(O)c21 (stereo not given)	–	9 µM	1.7 µM	> 30 µM	2.45	–	–

SMILES	pKa [1]	half-life [5]	half-life [7]	LDH (HaCaT [2])	IC50 [3]	IC50 (HaCaT [4])	IC50 [6]	DD [8]	half-life [9]	half-life [10]
CCCCOC(=O)CCSC1c2cccc(O)c2C(=O)c2c(O)cccc21	5.7	2 h	11 h	–	30 µM	2.3 µM	30 µM	5.38	–	–
COc1ccc(CSC2c3cccc(O)c3C(=O)c3c(O)cccc32)cc1	6.1	5 h	23 h	–	> 30 µM	3 µM	30 µM	5.01	–	–
